This excerpt belongs to a sample that is enriched for hits.
Xi reactivation – activators of X-chromosome reactivation in mouse fibroblasts. activation, % at 7.58 µM. actives 0.055% (n = 360,000). AID 743238. XiGFP mouse fibroblasts, % GFP-positive cells imaging, 3 d; cells co-treated with 5-aza-dC sensitizer; scaled so ellipticine positive control = 100%;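 active = mean normalized replicate activation at least 10% and every replicate at or above 10%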;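 note: 0% = median of on-plate neutral control wells and 100% = ellipticine 6 µM median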
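System: SV40-immortalized XiGFP fibroblast cells, line 68-5-11 / Incubation: 3-day compound exposure, then 15 min fixation at room temperature / Compound: single concentration per compound, delivered by pin transfer / Buffer or medium: DMEM plus 5-aza-dC sensitizer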
Myeloid diff MLP – promotes myeloid progenitor differentiation; ER-HoxA9 myeloid progenitors, lysozyme-GFP differentiation, flow cytometry; calls only at 10 µM; actives 1% (n = 360,000); AID 624256;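 active = normalized GFP-positive differentiation at or above the plate's own cutoff, the solvent-only control mean plus 3 SD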;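 note: cells exposed to compound for four days before flow analysis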
ABCB6 inh 2 – blocks the human ABCB6 transporter. Q9NP58. actives 0.19% (n = 360,000). AID 602162. fluorescence ratio to DMSO, % at 10 µM. K562-ABCB6 porphyrin accumulation, flow cytometry, 1 h; active compounds read low;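 active = fluorescence ratio to DMSO below 75%, the collection mean minus 3 SD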;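 note: signal is porphyrin accumulated inside mitochondria; 100% equals median channel fluorescence of DMSO control wells; lower ratio means ABCB6 inhibition with less porphyrin fluorescence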
Target sequence (Q9NP58 whole entry, looked up): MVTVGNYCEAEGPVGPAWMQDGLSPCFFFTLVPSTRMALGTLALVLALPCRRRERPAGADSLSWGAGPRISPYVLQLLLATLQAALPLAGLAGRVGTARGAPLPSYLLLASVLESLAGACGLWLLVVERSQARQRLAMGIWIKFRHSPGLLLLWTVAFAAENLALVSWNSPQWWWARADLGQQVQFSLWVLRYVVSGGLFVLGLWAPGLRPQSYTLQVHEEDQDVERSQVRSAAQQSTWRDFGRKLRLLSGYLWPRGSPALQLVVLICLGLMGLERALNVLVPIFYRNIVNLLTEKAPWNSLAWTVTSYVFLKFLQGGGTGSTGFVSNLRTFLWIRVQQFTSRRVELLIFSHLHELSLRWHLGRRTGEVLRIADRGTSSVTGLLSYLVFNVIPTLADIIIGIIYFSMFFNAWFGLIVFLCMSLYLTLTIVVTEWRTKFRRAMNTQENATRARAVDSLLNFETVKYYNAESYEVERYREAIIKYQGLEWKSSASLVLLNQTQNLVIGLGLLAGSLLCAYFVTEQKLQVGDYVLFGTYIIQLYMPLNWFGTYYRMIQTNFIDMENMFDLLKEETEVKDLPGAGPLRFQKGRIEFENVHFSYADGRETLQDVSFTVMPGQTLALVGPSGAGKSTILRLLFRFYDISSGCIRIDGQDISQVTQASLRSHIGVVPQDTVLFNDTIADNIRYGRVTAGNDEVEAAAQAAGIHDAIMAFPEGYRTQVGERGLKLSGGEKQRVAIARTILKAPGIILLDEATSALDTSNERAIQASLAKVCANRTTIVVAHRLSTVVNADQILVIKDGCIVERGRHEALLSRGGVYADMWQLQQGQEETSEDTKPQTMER
Myeloid diff – myeloid differentiation induction; shares compounds with Myeloid diff MLP; ER-HoxA9 myeloid progenitors, GFP/Mac1 double-positive flow; calls only; actives 2% (n = 2,300); AID 651706;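 active = share of green or green-and-red cells above 9 and 9% in run 1 or 4 and 3% in run 2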
GFP autofluor – flagged as fluorescent in myeloid differentiation counter-screen. shares compounds with Myeloid diff MLP. ER-HoxA9 myeloid progenitors, no estrogen, GFP autofluorescence flow cytometry; vehicle wells 0%, positive control 100%. fluorescence response, % (concentration not given with the values). actives 7.4% (n = 2,300). AID 651707;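 active = over 5% cells positive for green fluorescent reporter, or over 2% positive for both it and APC stain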;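 note: range taken on the double positive population between DMSO and positive control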
Starred values were filed as active, the others as inactive; i = inactive; · = no result given; + = active, no number.

SMILES | Xi reactivation | Myeloid diff MLP | ABCB6 inh 2 | Myeloid diff | GFP autofluor
COC(=O)C1=C(c2cc3ccccc3s2)C[C@@H]2CC[C@H]1N2C(=O)N1CCCCC1 | 0.2 | i | 100.0 | · | ·
O=c1c2ccccc2nc(/C=C/c2ccccc2O)n1-c1ccccc1O | 0.2 | + | 123.0 | i | 58.9*
Cc1cccc(C(=O)NC(Oc2ccccc2)C(Cl)(Cl)Cl)c1 (stereo unspecified) | · | i | 94.0 | i | 2.1
CCCCCCn1c(O)c(C=Nc2ccccc2N2CCOCC2)c(=O)[nH]c1=S | 0.5 | i | 138.0 | i | 0.0
COC(=O)C1=C(c2cccc(C#N)c2)C[C@@H]2CC[C@H]1N2C(=O)NC(C)C | 0.1 | i | 85.0 | · | ·
Cc1cc(N2CCCC2)ccc1C=C(C#N)C#N | 0.0 | + | 106.0 | i | 3.7
COCC#Cc1ccc([C@@H]2[C@@H](CO)N3CCCCN(C(=O)Cc4ccccn4)C[C@@H]23)cc1 | 0.1 | · | · | · | ·
COCCOC(=O)c1c(N)n(Cc2ccco2)c2nc3ccccc3nc12 | · | i | 103.0 | i | 1.7
CCOP(=O)(OCC)C(NC(=O)c1cccc(C)c1)C(Cl)(Cl)Cl (stereo unspecified) | 0.1 | i | 99.0 | · | ·
C/C=C/c1ccc([C@H]2[C@@H](CO)N3CCCCN(C(=O)Cc4ccncc4)C[C@@H]23)cc1 | 0.2 | · | · | · | ·
CC(C)OC(=O)c1c(N)n(Cc2ccco2)c2nc3ccccc3nc12 | · | i | 101.0 | · | ·
COC(=O)[C@H]1[C@H](CO)[C@H]2Cn3c(ccc(C4=CCCCC4)c3=O)[C@@H]1N2CC1CCCCC1 | 0.6 | · | · | · | ·
O=C(Cc1ccncc1)N1CCCCN2[C@H](C1)[C@@H](c1ccc(C#CC3(O)CCCC3)cc1)[C@@H]2CO | -0.1 | · | · | · | ·
O=C1NC(=S)N(c2ccc(Cl)cc2)C(=O)/C1=C/N1CCN(C(=O)c2ccco2)CC1 | · | i | 100.0 | i | 0.4
O=C1NC(=S)N(c2ccc(F)cc2)C(=O)/C1=C\c1ccoc1 | · | i | 77.0 | · | ·
COc1ccc(Oc2cc(NC(=O)c3nn(C)cc3[N+](=O)[O-])cc([N+](=O)[O-])c2)cc1 | · | i | 96.0 | i | 0.3
O=C(Cn1c(=S)[nH]c2ccccc2c1=O)N1CCC2(CC1)OCCO2 | · | i | 99.0 | · | ·
O=C(Cc1ccncc1)N1CCCCN2[C@H](C1)[C@H](c1ccc(C#CC3(O)CCCC3)cc1)[C@@H]2CO | 0.2 | · | · | · | ·
CCOC(=O)C1=C(N)Oc2c(c(=O)oc3ccccc23)C12C(=O)N(C)c1ccccc12 (stereo unspecified) | · | i | 97.0 | · | ·
O=C(Cc1ccccn1)N1CCCCN2[C@H](CO)[C@@H](c3ccc(C#Cc4ccccc4)cc3)[C@H]2C1 | 0.2 | · | · | · | ·
COc1ccc(NC(=O)c2cn(CCC#N)nc2-c2cccc([N+](=O)[O-])c2)cc1 | 0.0 | i | 101.0 | · | ·
COC(=O)C1=C(c2cc3ccccc3s2)C[C@@H]2CC[C@H]1N2C(=O)NC1CCCCC1 | 0.0 | i | 98.0 | + | 0.3
Cn1c(=O)n(CC(=O)N2CCC3(CC2)OCCO3)c(=O)c2ccccc21 | · | + | 95.0 | i | 0.0
C=CCN1C(=O)C2(C(C(=O)OCC)=C(N)Oc3ccccc32)c2c1c1ccccc1oc2=O (stereo unspecified) | · | i | 91.0 | i | 0.0
O=C(Cc1ccccc1)N1CCCCN2[C@@H](CO)[C@H](c3ccc(C#CC4(O)CCCC4)cc3)[C@@H]2C1 | 0.3 | · | · | · | ·
SMILES | Xi reactivation | Myeloid diff MLP | ABCB6 inh 2 | Myeloid diff | GFP autofluor
Cc1cc(N2CCCCC2)ccc1C=C1C(=O)N(C)C(=S)N(C)C1=O | 0.0 | i | 104.0 | · | ·
COC(=O)[C@H]1[C@H](CO)[C@H]2Cn3c(ccc(-c4ccccc4)c3=O)[C@@H]1N2CC1CCCCC1 | 0.5 | · | · | · | ·
O=C(O)[C@@H]1[C@@H](CO)[C@@H]2Cn3c(ccc(-c4ccccc4)c3=O)[C@H]1N2S(=O)(=O)c1ccccc1F | 0.4 | · | · | · | ·
C[C@H](CO)N1C[C@H](C)[C@@H](CN(C)C(=O)Oc2ccccc2)OCc2ccccc2-c2c(n(C)c3ccccc23)C1=O | 0.2 | · | · | · | ·
CCCCn1c(O)c(/C=N/N2CCOCC2)c(=O)[nH]c1=S | 0.0 | i | 106.0 | · | ·
O=c1c2ccccc2nc(/C=C/c2ccccc2F)n1-c1ccccc1O | 0.2 | i | 95.0 | · | ·
COC(=O)C1=C(c2cccc(C#N)c2)C[C@@H]2CC[C@H]1N2C(=O)NC1CCCCC1 | -0.7 | + | 96.0 | i | 0.0
OCC1(CO)COC(c2cccnc2)N1 (stereo unspecified) | · | i | 101.0 | · | ·

Screening results as filed in PubChem BioAssay.
